In ChEMBL document CHEMBL1153556, “Antiplasmodial activity of [(aryl)arylsulfanylmethyl]Pyridine” (Antimicrob Agents Chemother, 2008):
Calls of active or inactive are those of the source. The calls are words filed in the database; no cut-off is given here.

Legend:
[1] = tested on: Plasmodium falciparum; assay: Antiplasmodial activity after 48 hrs against chloroquine-sensitive Plasmodium falciparum NF54 by [3H]hypoxanthine uptake; assay type: functional, organism-based
Summary of the method: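 Ring-stage cultures were synchronized with 5% d-sorbitol. At 0.5 to 1% parasitemia they were grown in multiwell plates (200 μl/well) across a range of concentrations, with chloroquine as positive control. After 48 h, [3H]hypoxanthine (0.7 μCi/well) was added and culture continued 48 h. Parasites were washed in PBS, dissolved in 3 N NaOH (37°C, 6 h) and counted by β-counter. IC50 reported as mean ± SEM.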

[2] = biological target: Plasmodium yoelii; assay: Inhibition of hemozoin formation after 48 hrs in multi drug-resistant Plasmodium yoelii
[3] = tested on: MCF7; assay: Cytotoxicity against human MCF7 cells assessed as cell viability after 24 hrs by MTT assay; assay type: cell-based; settings: MCF7, 24 h
[4] = tested on: Plasmodium yoelii; assay: Antiplasmodial activity as reduced parasitaemia at day 4 against multi drug-resistant Plasmodium yoelii infected BALB/c mice (Mus musculus) at 25 mg/kg intraperitoneal dose 6 hrs post infection and daily for 3 days by Giemsa stain; assay type: functional; design: scale not given: the % may be the effect or the level left
Summary of the method: (§1)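 BALB/c mice (22 ± 2 g), five per group, infected intraperitoneally on day 0 with 10^5 parasitized RBC of P. yoelii resistant to chloroquine, mefloquine and halofantrine. Dosing was intraperitoneal in groundnut oil (0.2 ml), starting 6 h after inoculation and given once daily on days 0–3. Parasitemia was read on Giemsa thin smears on day 4. Group means gave % suppression [(C−T)/C]×100 against vehicle controls; α-β-arteether served as the positive control.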

[5] = tested on: Plasmodium falciparum; assay: Antiplasmodial activity as increased heme accumulation after 48 hrs against chloroquine-sensitive Plasmodium falciparum NF54 at 10-100 uM by spectrophotometry; assay type: functional, organism-based
Summary of the method: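 Cultures were exposed to a range of concentrations for 48 h, then pelleted and washed in PBS. Each pellet was solubilized in 1 ml concentrated formic acid. Heme was read at 398 nm (ε = 1.56 × 10^5 M−1 cm−1) and expressed as nmol/mg cell protein.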

[6] = tested on: Plasmodium falciparum; assay: Induction of oxidative stress as lipid peroxide formation after 48 hrs in chloroquine-sensitive Plasmodium falciparum NF54; assay type: functional, organism-based
Summary of the method: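 Ring-synchronized culture (4% parasitemia) was treated 48 h, and parasites were isolated and lysed in PBS. Lysate was heated with TCA–thiobarbituric acid in 1 N HCl at 100°C for 15 min, cooled and centrifuged. A535 of the supernatant was read against a tetraethoxypropane standard, expressed as nmol/mg lysate protein.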

[7] = tested on: Plasmodium falciparum; assay: Induction of oxidative stress as increased hydroxyl radical formation after 48 hrs in chloroquine-sensitive Plasmodium falciparum NF54 by fast blue BB assay; assay type: functional, organism-based
Summary of the method: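 Ring/early-trophozoite culture (2% parasitemia) was grown 48 h with compound plus 20 μl of 25% DMSO as ·OH trap, re-dosed at each daily medium change; a parasite-only control had neither. Isolated parasites were lysed in water, and methanesulfinic acid from the DMSO–·OH reaction was extracted for quantitation.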

[8] = tested on: Plasmodium yoelii; assay: Antiplasmodial activity as reduced parasitaemia at day 4 against multi drug-resistant Plasmodium yoelii infected BALB/c mice (Mus musculus) at 50 mg/kg intraperitoneal dose 6 hrs post infection and daily for 3 days by Giemsa stain; assay type: functional; design: scale not given: the % may be the effect or the level left; summary of the method: as §1
[9] = tested on: Plasmodium falciparum; assay: Induction of oxidative stress as increased H2O2 formation after 48 hrs in chloroquine-sensitive Plasmodium falciparum NF54 by spectrofluorimetry; assay type: functional, organism-based
Summary of the method: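 Parasites at 4% parasitemia were treated 48 h, then loaded 30 min with 10 μM 2′,7′-dichlorofluorescein diacetate. They were isolated and lysed by mild sonication at 4°C. Dichlorofluorescein fluorescence was read at ex 502/em 523 nm and expressed as intensity/mg lysate protein.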

[10] = biological target: T1, Histidine-rich protein PFHRP-II (Plasmodium falciparum) (UniProt P05227); assay: Inhibition of hemozoin formation after 48 hrs against chloroquine-sensitive Plasmodium falciparum NF54 at 10 to 100 uM by spectrophotometry; assay type: functional
T1 sequence (whole entry): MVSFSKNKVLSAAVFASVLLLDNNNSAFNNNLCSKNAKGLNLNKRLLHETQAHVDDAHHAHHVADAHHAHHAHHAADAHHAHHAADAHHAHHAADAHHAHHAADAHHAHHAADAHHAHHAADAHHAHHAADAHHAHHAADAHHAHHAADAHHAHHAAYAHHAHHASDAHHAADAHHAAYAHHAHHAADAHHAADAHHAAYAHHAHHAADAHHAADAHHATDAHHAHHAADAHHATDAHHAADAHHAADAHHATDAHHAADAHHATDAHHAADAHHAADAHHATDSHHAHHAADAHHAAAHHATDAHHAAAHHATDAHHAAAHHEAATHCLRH
Summary of the method: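 Ring-synchronized culture (5% parasitemia, sorbitol) was treated 48 h across a concentration range. Parasites were saponin-isolated and sonicated, and the pellet washed in 2% SDS. It was digested with proteinase K (2 μg/ml, 37°C overnight), treated with 6 M urea for 3 h, and washed in SDS. Hemozoin was dissolved in 20 mM NaOH/2% SDS and read at 400 nm.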

[11] = tested on: Plasmodium yoelii; assay: Antiplasmodial activity as reduced parasitaemia at day 4 against multi drug-resistant Plasmodium yoelii infected BALB/c mice (Mus musculus) at 10 mg/kg intraperitoneal dose 6 hrs post infection and daily for 3 days by Giemsa stain; assay type: functional; design: scale not given: the % may be the effect or the level left; summary of the method: as §1
[12] = biological target: T2, Histidine-rich protein PFHRP-II (Plasmodium falciparum, UniProt P05227); assay: Inhibition of hemozoin formation after 48 hrs in chloroquine-sensitive Plasmodium falciparum NF54; assay type: functional
T2 sequence (P05227 whole entry): T1 sequence (whole entry)
Summary of the method: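 P. falciparum NF54 culture (5% parasitemia) was ring-synchronized with 5% d-sorbitol, then exposed to graded drug concentrations for 48 h. Parasites were freed with saponin, sonicated and washed with 2% SDS. The pellet was digested overnight at 37°C with proteinase K (2 μg/ml) in Tris/SDS/CaCl2 and treated with 6 M urea for 3 h. After further SDS washes, hemozoin was dissolved in 20 mM NaOH/2% SDS and read at 400 nm.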

[13] = tested on: MCF7; assay: Cytotoxicity against human MCF7 cells assessed as cell viability at 10 to 1000 uM after 24 hrs by MTT assay; assay type: cell-based; settings: mcf7, 24 h
[14] = tested on: Plasmodium falciparum; assay: Induction of oxidative stress as decreased glutathione after 48 hrs in chloroquine-sensitive Plasmodium falciparum NF54 by TCA assay; assay type: functional, organism-based
Summary of the method: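 Parasites at 4% parasitemia were treated 48 h, then isolated and sonicated in 20 mM ice-cold EDTA. The lysate was deproteinized with equal-volume 10% TCA, and the supernatant mixed with 0.8 M Tris-HCl pH 9 containing 20 mM DTNB. A412 was read against a GSH standard and expressed as % of control.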

[15] = Selectivity index ratio of IC50 for human MCF7 cells to IC50 for chloroquine-sensitive Plasmodium falciparum NF54; assay type: functional
Summary of the method: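 Selectivity index = MCF-7 MTT IC50 divided by P. falciparum NF-54 [3H]hypoxanthine-uptake IC50.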

[16] = biological target: Heme; assay: Binding affinity to heme by optical difference spectroscopy
Summary of the method: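 Heme in 100 mM acetate buffer pH 5.2 at 25 ± 1°C, 1-cm quartz cell, was titrated with successive additions of compound (5 to 40 μM). Soret and difference spectra were recorded after each addition. KD came from a double-reciprocal plot of 1/ΔA362 against 1/[ligand]; mean ± SEM.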

[17] = tested on: Plasmodium yoelii; assay: Antiplasmodial activity as decreased mitochondrial transmembrane potential after 1 hrs against multi drug-resistant Plasmodium yoelii trophozoite infected Swiss mice (Mus musculus) erythrocytes at 10 uM by JC1 uptake; assay type: functional, organism-based
[18] = tested on: Plasmodium falciparum; assay: Antiplasmodial activity as parasite invasion after 24 hrs against chloroquine-sensitive Plasmodium falciparum NF54 infected human B+ erythrocytes at <40 uM 24 hrs preinfection by [3H]hypoxanthine uptake; assay type: functional, organism-based
Summary of the method: (§2)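 Uninfected human B+ RBC at 5% hematocrit were preincubated 24 h in CRPMI with compound up to 40 μM; DMSO served as control. Cells were washed three times, then inoculated with trophozoite-rich parasitized RBC (4 to 5% parasitemia). After one intraerythrocytic cycle, [3H]hypoxanthine (0.7 μCi/well) was added for 24 h. Cells were filter-harvested and counted (cpm), n = 6.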

[19] = tested on: Plasmodium falciparum; assay: Antiplasmodial activity after 48 hrs against chloroquine-sensitive Plasmodium falciparum NF54 by [3H]hypoxanthine uptake in presence of mannitol; assay type: functional, organism-based
Summary of the method: (§3)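 Cultures at 4% parasitemia received test compound at 40 μM for 48 h, plus the ·OH scavenger PBN (40 mM) or mannitol (10 mM). Growth was read as [3H]hypoxanthine incorporation, β-counting, n = 6, mean ± SEM.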

[20] = tested on: Plasmodium falciparum; assay: Antiplasmodial activity after 48 hrs against chloroquine-sensitive Plasmodium falciparum NF54 by [3H]hypoxanthine uptake in presence of PBN; assay type: functional, organism-based; summary of the method: as §3
[21] = tested on: Plasmodium falciparum; assay: Antiplasmodial activity as parasite growth after 24 hrs against chloroquine-sensitive Plasmodium falciparum NF54 infected human B+ erythrocytes at <40 uM 24 hrs preinfection by [3H]hypoxanthine uptake; assay type: functional, organism-based; summary of the method: as §2
[22] = tested on: Plasmodium yoelii; assay: Antiplasmodial activity as reduced parasitaemia at day 4 against multi drug-resistant Plasmodium yoelii infected BALB/c mice (Mus musculus) at 100 mg/kg intraperitoneal dose 6 hrs post infection and daily for 3 days by Giemsa stain; assay type: functional; design: scale not given: the % may be the effect or the level left; summary of the method: as §1

Structure (SMILES)	IC50 [1]	IC50 [2]	IC50 [3]	Activity [4]	Activity [6]	Activity [7]	Activity [8]	Activity [9]	Activity [10]	IC50 [12]	Activity [13]	Activity [14]	Kd [16]	further results
COc1ccc(C(Sc2ccc(C)cc2)c2ccccn2)cc1 (stereo not drawn)	20 µM	–	–	–	–	–	–	–	–	–	–	–	–	–
COc1ccc(C(Sc2ccccc2)c2cccnc2)cc1 (stereo not drawn)	5 µM	18 µM	1000 µM	30%	Dose-dependent effect	Dose-dependent effect	60%	Dose-dependent effect	Dose-dependent effect	11 µM	Non-toxic	Dose-dependent effect	20 µM	%max [5]: Active; Activity [11]: 20%; Ratio IC50 [15]: 200
COc1ccc(C(Sc2nc3ccccc3s2)c2cccnc2)cc1 (stereo not drawn)	12 µM	40 µM	–	–	–	–	–	–	–	35 µM	–	–	14 µM	–
CCCCCC[C@H]1C(=O)O[C@H](C)[C@H](NC(=O)c2cccc(NC=O)c2O)C(=O)O[C@@H](C)[C@@H]1OC(=O)CC(C)C	–	–	–	–	–	–	–	–	–	–	–	–	–	Activity [17]: Active
COc1ccc(C(Sc2ccc(C)cc2)c2cccnc2)cc1 (stereo not drawn)	20 µM	20 µM	–	–	–	–	–	–	–	40 µM	–	–	12 µM	–
COc1ccc(C(Sc2ccc(Cl)cc2)c2cccnc2)cc1 (stereo not drawn)	12 µM	40 µM	–	–	–	–	–	–	–	40 µM	–	–	–	–
COc1ccc(C(Sc2ccc3ccccc3c2)c2cccnc2)cc1 (stereo not drawn)	4 µM	–	650 µM	65%	Dose-dependent effect	Dose-dependent effect	85%	Dose-dependent effect	Dose-dependent effect	–	Non-toxic	Dose-dependent effect	–	Activity [5]: Active; Activity [18]: inactive; Activity [17]: Active; Activity [11]: 40%; Activity [19]: inactive; Activity [20]: inactive; Activity [21]: inactive
COc1ccc(C(Sc2ccccc2C)c2cccnc2)cc1 (stereo not drawn)	8 µM	26 µM	1000 µM	30%	Dose-dependent effect	Dose-dependent effect	50%	Dose-dependent effect	Dose-dependent effect	16 µM	Non-toxic	Dose-dependent effect	26 µM	Activity [5]: Active; Activity [21]: inactive; Ratio IC50 [15]: 125; Activity [22]: 80%
